This is an account of results in ChEMBL document CHEMBL4138111, “Nanomolar anti-sickling compounds identified by ligand-based pharmacophore approach” (Eur J Med Chem, 2017).

Each structure is given as a SMILES string.

In series [1] the target is T1, Adenosine receptor A2b (Homo sapiens) (UniProt P29275).
T1 sequence (whole entry): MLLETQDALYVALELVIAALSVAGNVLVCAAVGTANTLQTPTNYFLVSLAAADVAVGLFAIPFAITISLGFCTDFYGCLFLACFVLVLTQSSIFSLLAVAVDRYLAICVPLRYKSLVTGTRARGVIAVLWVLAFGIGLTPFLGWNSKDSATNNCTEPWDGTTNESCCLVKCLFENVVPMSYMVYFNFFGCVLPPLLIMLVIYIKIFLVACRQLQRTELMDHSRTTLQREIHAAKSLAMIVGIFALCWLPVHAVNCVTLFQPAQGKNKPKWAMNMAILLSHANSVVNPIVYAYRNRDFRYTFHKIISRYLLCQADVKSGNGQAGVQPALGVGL
Kind of series: Antagonist activity at Adenosine receptor subtype 2B in human RBC assessed as change in erythrocyte morphology at 10 uM incubated for 3 hrs with occasional gentle stirring for every 30 min measured for every 12 hrs by microscopic analysis relative to control. The format is functional, cell-based. Details: scale not given: the % may be the effect or the level left. The method in brief:
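RBCs come from sickle cell anemia patients, washed in 0.9% saline and diluted 1:10. Cells are exposed to compound at a single 10 µM final concentration for 3 h at 37 °C, stirred gently every 30 min, then given 2% sodium metabisulfite. Morphology is read by microscopy (40X) every 12 h, counting >500 erythrocytes from five random fields. Triplicate assays; MRS1754 (10 µM) is the reference antagonist.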

Another series concerns J774. Kind of series: Cytotoxicity against mouse J774 cells assessed as cell viability up to 100 uM after 72 hrs by AlamarBlue assay. The following applies: j774, 72 h. In kind it is cell-based. The method in brief:
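J774 murine macrophage-like cells are seeded at 2 × 10^5 cells/well in DMEM with 10% FBS and gentamycin and incubated 2 h at 37 °C, 5% CO2. Compounds are added at five concentrations (6.25-100) for 72 h, in 5% DMSO/saline vehicle. Alamar Blue is then added for 12 h more, with absorbance read at 570 and 600 nm. Gentian violet serves as positive control. Triplicates, three experiments.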

Series [2] addresses T1, Adenosine receptor A2b (Homo sapiens). Put plainly: Antagonist activity at Adenosine receptor subtype 2B in human RBC assessed as inhibition of NECA-induced-sickling effect by measuring change in erythrocyte morphology preincubated for 3 hrs with occasional gentle stirring for every 30 min followed by incubated for 2 to 12 hrs under normoxic/hypoxic condition measured for every 12 hrs by microscopic analysis. The format is functional, cell-based. In a few lines: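 Patient SCA erythrocytes are treated as in the EC50 sickling assay. Compounds are tested at three concentrations (0.03-1) against six NECA concentrations (0.001-1000). Sickling is scored by microscopy. NECA EC50 is determined with and without compound, and the dose ratio is derived from these. pKb is obtained by Schild analysis as log[DR−1] − log[B]. Mean ± SD of five experiments.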

The target in a further series is Adenosine receptor (Homo sapiens, UniProt P30542+P29275+P0DMS8+P29274). Put plainly: Antagonist activity at Adenosine receptor in human RBC assessed as change in erythrocyte morphology incubated for 3 hrs with occasional gentle stirring for every 30 min measured for every 12 hrs by microscopic analysis. The format is cell-based. In a few lines: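 Erythrocytes from sickle cell anemia patients are separated by centrifugation (5 min, 16,000 g, 4 °C), washed three times in 0.9% saline and diluted 1:10 in saline. Cells are held with compound at 37 °C for 3 h, then challenged with 2% sodium metabisulfite. Sickled cells (>500 cells, five fields, 40X) are counted. Seven concentrations (0.001-100) are tested. EC50 comes from biphasic nonlinear regression with Hill slopes fixed at 1.0. Mean ± SD of five experiments, each in triplicate.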

Take `CCCc1cc(O)nc(SC(C)C(=O)Nc2cc(C)no2)n1` (stereo not drawn): the Activity in series [1] is above 70%. In addition, the Activity entry with J774 is on record as “Non-Toxic”. In series [2], the inhibition result was “Dose-dependent effect” and the pKb is 9.45.
On to `CCCn1c(=O)c2[nH]c(-c3ccc(OCC(=O)Nc4ccc(C#N)cc4)cc3)nc2n(CCC)c1=O`, for which, in series [1], the Activity came to 54%. Besides, in series [2], the inhibition entry was “Dose-dependent effect” and the pKb worked out at 8.68.
On to `CC(OC(=O)c1nccnc1N)C(=O)NCc1ccc2c(c1)OCO2` (stereo not drawn), for which the Activity in series [1] is above 70%. In addition, in series [2], the inhibition entry is “Dose-dependent effect” and the negative-log Kb (pKb) is 9.54.
With `CC(C)c1noc(OCC(=O)NCc2ccc3c(c2)OCO3)n1`, the pEC50 on Adenosine receptor was found to be 4.21. The Activity in series [1] is above 70%. Also, in series [2], the inhibition result was “Dose-dependent effect” and the pKb amounted to 7.99.
As to `O=C(CN1CCOC(Cn2cncn2)C1)Nc1cccnc1` (stereo not drawn), the pEC50 at Adenosine receptor is reported as 5.29. Moreover, in series [1], the Activity was above 70%. Further, in the series with J774, the Activity entry is “Non-Toxic”. In series [2], the inhibition result was “Dose-dependent effect” and the pKb came to 8.31.
Regarding `Cc1cc(NC(=O)CNc2ccc3c(c2)OC(F)(F)O3)on1`, the pEC50 at Adenosine receptor is on record as 5.06. The Activity in series [1] is above 70%. Moreover, in series [2], the inhibition entry is “Dose-dependent effect” and the pKb came out at 7.38.
